Measurements: ChEMBL document CHEMBL4251709, “Synthesis, Biological Investigation, and Structural Revision of Sielboldianin A” (J Nat Prod, 2018)

Experiments:
[1] = tested on: HepG2; experiment: Antioxidant activity in human HepG2 cells assessed as inhibition of ABAP-induced peroxyl radical generation incubated for 60 mins measured for 60 mins by DCFH-DA probe based fluorescence assay; type: functional, cell-based; details: HepG2, 1 h
Procedure, shortened: (§1)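 HepG2 cells grown in MEM Earle's with gentamycin, L-alanyl-L-glutamine, nonessential amino acids, sodium pyruvate and 10% FBS at 37 °C, 5% CO2. 80 000 cells per well were seeded 24 h ahead, ~50% confluent at testing. Sesquiterpenoids were dissolved in DMSO, giving 1% DMSO final in all wells including controls. IC50 from dose–response Hill-slope fit, three experiments, mean ± SD.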

[2] = tested on: HepG2; experiment: Antioxidant activity in human HepG2 cells assessed as inhibition of cumene hydroperoxide-mediated lipid peroxidation incubated for 60 mins followed by cumOOH addition for 60 mins measured for 60 mins by C11-BODIPY probe based fluorescence assay; type: functional, cell-based; details: HepG2, 1 h; procedure, shortened: as §1
[3] = tested on: K562; experiment: Cytotoxicity against human K562 cells assessed as inhibition of cell growth after 5 days by MTT assay; type: cell-based; details: K562, 120 h
Procedure, shortened: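 K562 cells kept in antibiotic-free RPMI with 2-mercaptoethanol (2 μM), L-glutamine (2 mM) and 10% FCS. 100 μL of cells at 40 000 cells/mL were mixed with 100 μL of serially diluted compound (DMSO stock) in medium, with a drug-free control. Incubation 5 days, 37 °C, 5% CO2. MTT (3 mg/mL) for 3 h, formazan taken up in DMSO, read at 540 and 690 nm. IC50 as % of control growth, three experiments.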

| Compound | IC50 [1] [µM] | IC50 [2] [µM] | IC50 [3] [µM] |
| --- | --- | --- | --- |
| Cc1ccc([C@]2(C)CC[C@@H](C(C)(C)O)O2)cc1O | 18 | 31 | > 50 |
| O=c1c(O)c(-c2ccc(O)c(O)c2)oc2cc(O)cc(O)c12 [QUERCETIN] | 65 | 12 | 2.5 |
| CC(C)=CCC[C@](C)(O)c1ccc(C)cc1 | > 100 | > 100 | > 50 |
| Cc1ccc([C@]2(C)CC[C@@H](C(C)(C)O)O2)cc1 | > 100 | > 100 | > 50 |
